Converted amounts (≈) assume the structure as drawn. The source made the active and inactive calls. The rule behind the calls is not given here.
Columns and labels:
MCF7 [1] = test: Antiproliferative activity against human MCF7 cells incubated for 72 hrs by MTT assay; format: functional, cell-based; settings: MCF7, 72 h
Summary of the method: (§1)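 MTT antiproliferation assay in MCF7 and SKBr3 breast cancer cells; IC50 determined.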

SK-BR-3 = test: Antiproliferative activity against human SKBR3 cells incubated for 72 hrs by MTT assay; format: functional, cell-based; settings: SK-BR-3, 72 h; summary of the method: as §1
MCF7 [2] = test: Growth inhibition of human MCF7 cells at 50 uM incubated for 72 hrs by MTT assay; format: functional; settings: MCF7, 72 h, read-out: GI
Summary of the method: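 MTT screen in MCF7 cells at a single concentration of 50 µM; growth inhibition rate recorded.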

[3] = molecular target: T1, Heat shock protein HSP90 (Homo sapiens) (UniProt P07900+P08238); test: Inhibition of HSP90 C-terminal in human MCF7 cells assessed as reduction in CDK6 protein expression at 5 to 20 uM incubated for 24 hrs by Western blot method; format: cell-based
Summary of the method: (§2)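 MCF7 cells incubated 24 h with various concentrations, then client protein levels read by Western blot. β-Actin served as loading control. AT13387 (1.0 µM), an N-terminal Hsp90 inhibitor, was the positive control.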

[4] = molecular target: T1, Heat shock protein HSP90 (Homo sapiens); test: Inhibition of HSP90 C-terminal in human MCF7 cells assessed as reduction in Akt protein expression at 5 to 20 uM incubated for 24 hrs by Western blot method; format: cell-based; summary of the method: as §2
[5] = molecular target: T1, Heat shock protein HSP90 (Homo sapiens); test: Inhibition of HSP90 C-terminal in human MCF7 cells assessed as reduction in ERK protein expression at 5 to 20 uM incubated for 24 hrs by Western blot method; format: cell-based; summary of the method: as §2
[6] = Permeability coefficient of the compound at pH 7.4 by double-sink PAMPA; format: ADME; settings: read-out: permeability
Summary of the method: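 Double-sink PAMPA at pH 7.4 on a PAMPA Explorer instrument; Pe reported as mean ± SD, n = 3.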

[7] = Intrinsic aqueous solubility of the compound; format: physicochemical
Summary of the method: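 Intrinsic aqueous solubility determined on a Gemini Profiler instrument.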

[8] = Distribution coefficient, log D of the compound at pH 7.4; format: physicochemical; settings: octanol/water
Summary of the method: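 Log D at pH 7.4 measured on a PULSE platform.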

| Compound | IC50 (MCF7 [1]) [µM] | IC50 (SK-BR-3) [µM] | inhibition of growth at 50 µM (MCF7 [2]) [%] | other results |
| --- | --- | --- | --- | --- |
| CCNc1cc(C)c2cc(NC(=O)c3ccc(Cl)c(Cl)c3)ccc2n1 | 48.6 | 28.2 | – | – |
| Cc1cc(N2CCCCC2)nc2ccc(NC(=O)c3ccc(Cl)c(Cl)c3)cc12 | 31.1 | 42.5 | – | – |
| CCN1CCN(c2cc(C)c3cc(NC(=O)c4ccccc4OC)ccc3n2)CC1 | 13.2 | 15.7 | – | – |
| CCN1CCN(c2cc(C)c3cc(NC(=O)c4ccccc4Cl)ccc3n2)CC1 | > 50 | > 50 | – | – |
| COCc1nnc(C(=O)Nc2ccc(C(=O)NCCCN3CCCCC3)cc2)s1 | – | – | < 50 | – |
| COc1ccc(C(=O)Nc2nc(CC(=O)N3CCN(c4ccccc4)CC3)cs2)cc1OC | – | – | < 50 | – |
| CCn1c(C(=O)NCCN2CCOCC2)cc2cc(NC(=O)c3ccc(F)cc3)ccc21 | – | – | < 50 | – |
| CCN1CCN(c2cc(C)c3cc(NC(=O)c4ccccc4)ccc3n2)CC1 | 14.2 | 18.4 | – | – |
| COc1ccc(-c2noc(C(=O)NCc3ccc(CN4CCOCC4)cc3)n2)cc1OC | – | – | < 50 | – |
| O=C(Nc1nc(C(=O)NCCN2CCCCC2)cs1)c1ccc2c(c1)OCO2 | – | – | < 50 | – |
| COc1ccc(C(=O)Nc2cnn(-c3ncc(N4CCSCC4)cn3)c2)cc1F | – | – | < 50 | – |
| Cc1cc(N2CCOCC2)nc2ccc(NC(=O)c3ccc(Cl)c(Cl)c3)cc12 | 12 | 15.1 | – | – |
| CCN1CCN(c2cc(C)c3cc(NC(=O)c4ccccc4F)ccc3n2)CC1 | 32.6 | 38.1 | – | – |
| CCN1CCN(Cc2nc3ccc(NC(=O)c4ccc(OC)cc4)cc3n2C(C)C)CC1 | – | – | 55 | – |
| COc1ccc(NC(=O)c2nnc(COCC(=O)NCCN(C)C)s2)cc1 | – | – | < 50 | – |
| CCN1CCN(c2cc(C)c3cc(NC(=O)c4ccncc4)ccc3n2)CC1 | > 50 | > 50 | – | – |
| COc1ccc(C(=O)Nc2ccc3nc(CN4CCN(C)CC4)n(C)c3c2)cc1OC | – | – | 50.8 | – |

| Compound | IC50 (MCF7 [1]) [µM] | IC50 (SK-BR-3) [µM] | inhibition of growth at 50 µM (MCF7 [2]) [%] | other results |
| --- | --- | --- | --- | --- |
| CCN(CC)c1cc(C)c2cc(NC(=O)c3ccc(Cl)c(Cl)c3)ccc2n1 | > 50 | 41.2 | – | – |
| Cc1cc(N(C)C)nc2ccc(NC(=O)c3ccc(Cl)c(Cl)c3)cc12 | 33.3 | > 50 | – | – |
| CCN1CCN(C(=O)CSCc2nnc(C(=O)Nc3ccc(OC)cc3)s2)CC1 | – | – | < 50 | – |
| CCCOc1cccc(C(=O)NC(=S)Nc2ccc(N3CCCCC3)c(Cl)c2)c1 | – | – | < 50 | – |
| COc1ccc(C(=O)Nc2ccc3nc(SCC(=O)N4CCCC4)sc3c2)cc1 | – | – | 62.5 | – |
| CCN1CCN(CCCNC(=O)c2nc(-c3nn(-c4ccc(C)cc4)c(=O)n(C)c3=O)no2)CC1 | – | – | < 50 | – |
| CCN(CC)CCOC(=O)c1ccc(NC(=O)c2ccc(OC)cc2)cc1 | – | – | < 50 | – |
| O=C(Nc1nc(C(=O)NCCCN2CCCC2=O)cs1)c1ccc2c(c1)OCO2 | – | – | < 50 | – |
| COc1cc(NC(=O)N2CCC(CC(=O)NCCN3CCCC3)CC2)cc(OC)c1OC | – | – | < 50 | – |
| CCN1CCN(c2cc(C)c3cc(NC(=O)c4ccc[nH]4)ccc3n2)CC1 | 14.7 | 13.2 | – | – |
| CCN1CCN(c2cc(C)c3cc(NC(=O)c4cccnc4)ccc3n2)CC1 | 26.6 | 10.6 | – | – |
| Cc1cc(N2CCCC2)nc2ccc(NC(=O)c3ccc(Cl)c(Cl)c3)cc12 | 26.3 | 43.4 | – | – |
| O=C(NCCCN1CCOCC1)c1ccc(NC(=O)c2nnc(COc3ccccc3)s2)cc1 | – | – | 50.6 | – |
| CCN1CCN(c2cc(C)c3cc(NC(=O)c4ccccc4Br)ccc3n2)CC1 | 27.5 | 39.2 | – | – |
| CCc1ccccc1C(=O)Nc1ccc2nc(N3CCN(CC)CC3)cc(C)c2c1 | 15.8 | 23.9 | – | – |
| CCN1CCN(c2cc(C)c3cc(NC(=O)c4ccco4)ccc3n2)CC1 | 41.2 | 37.5 | – | – |

Further lines, with some results ahead:

| IC50 (MCF7 [1]) [µM] | IC50 (SK-BR-3) [µM] | Compound | inhibition of growth at 50 µM (MCF7 [2]) [%] | other results |
| --- | --- | --- | --- | --- |
| 4.03 | 19.8 | CCN1CCN(c2cc(C)c3cc(NC(=O)c4ccc(F)cc4)ccc3n2)CC1 | – | – |
| 8.41 | 8.09 | Cc1oc2ncn(CC(C)C)c(=O)c2c1C(=O)Nc1ccc(C(=O)NCCN2CCCC2)nc1 | 90.4 | inhibition [3]: inactive; inhibition [4]: inactive; inhibition [5]: inactive |
| 1.28 | 9.53 | Cc1cc(NCCN2CCCC2)nc2ccc(NC(=O)c3ccc(Cl)c(Cl)c3)cc12 | – | Papp [6]: 20.8 ×10⁻⁶ cm/s; solubility [7]: 84.5 µg/mL (≈ 191 µM); logD [8]: 1.72 |
| 3.06 | 9.85 | CCc1ccc(C(=O)Nc2ccc3nc(N4CCN(CC)CC4)cc(C)c3c2)cc1 | – | – |
| 7.8 | 13.7 | CCN1CCN(c2cc(C)c3cc(NC(=O)c4cccc(C)c4)ccc3n2)CC1 | – | – |
| 6.09 | 2.66 | CCN1CCN(c2cc(C)c3cc(NC(=O)c4cc(Cl)cc(Cl)c4)ccc3n2)CC1 | – | – |
| 7.06 | 3.76 | CCN1CCN(c2cc(C)c3cc(NC(=O)c4ccc5ccccc5n4)ccc3n2)CC1 | – | – |
| 4.86 | 3.33 | CCN1CCN(c2cc(C)c3cc(NC(=O)c4cccc(OC)c4)ccc3n2)CC1 | 96.9 | inhibition [3]: Active; inhibition [4]: Active; inhibition [5]: Active |
| 5.94 | 6.31 | CCN1CCN(c2cc(C)c3cc(NC(=O)c4ccc(Br)cc4)ccc3n2)CC1 | – | – |
| 3.65 | 2.71 | CCN1CCN(c2cc(C)c3cc(NC(=O)c4ccc(OC)c(OC)c4)ccc3n2)CC1 | – | – |
| 0.032 | 0.045 | CC(C)c1cc(C(=O)N2Cc3ccc(CN4CCN(C)CC4)cc3C2)c(O)cc1O [ONALESPIB] | – | – |
| 5.23 | 1.98 | CCN1CCN(c2cc(C)c3cc(NC(=O)c4ccc(F)c(F)c4)ccc3n2)CC1 | – | – |
| 3 | 6.32 | Cc1cc(N2CCN(C)CC2)nc2ccc(NC(=O)c3ccc(Cl)c(Cl)c3)cc12 | – | – |
| 5.23 | 9.16 | Cc1cc(NCCN2CCOCC2)nc2ccc(NC(=O)c3ccc(Cl)c(Cl)c3)cc12 | – | Papp [6]: 49.8 ×10⁻⁶ cm/s; solubility [7]: 76.2 µg/mL (≈ 166 µM); logD [8]: 2.64 |
| 8.92 | 24.9 | CCN1CCN(c2cc(C)c3cc(NC(=O)c4cccc(F)c4)ccc3n2)CC1 | – | – |
| 2.95 | 2.55 | CCN1CCN(c2cc(C)c3cc(NC(=O)c4cc5ccccc5[nH]4)ccc3n2)CC1 | – | – |
| 1.38 | 2.16 | CCN1CCN(c2cc(C)c3cc(NC(=O)c4ccc(Cl)c(Cl)c4)ccc3n2)CC1 | – | Papp [6]: 25.9 ×10⁻⁶ cm/s; solubility [7]: 11.3 µg/mL (≈ 25.5 µM); logD [8]: 3.67 |
| 1.53 | 3.02 | CCN1CCN(c2cc(C)c3cc(NC(=O)c4ccc(Cl)cc4)ccc3n2)CC1 | – | – |
| 11.6 | 13.3 | CCN1CCN(c2cc(C)c3cc(NC(=O)c4cccc(Br)c4)ccc3n2)CC1 | – | – |
| 7.69 | 9 | CCN1CCN(c2cc(C)c3cc(NC(=O)c4ccc(OC)cc4)ccc3n2)CC1 | – | – |
| 2.52 | 6.35 | CNc1cc(C)c2cc(NC(=O)c3ccc(Cl)c(Cl)c3)ccc2n1 | – | – |
| 4.61 | 12.6 | CCN1CCN(c2cc(C)c3cc(NC(=O)c4ccc5c(c4)OCO5)ccc3n2)CC1 | – | – |
| 6.74 | 11.4 | CCN1CCN(c2cc(C)c3cc(NC(=O)c4ccc(C)cc4)ccc3n2)CC1 | – | – |
| 1.7 | 2.69 | Cc1cc(NCCN2CCN(C)CC2)nc2ccc(NC(=O)c3ccc(Cl)c(Cl)c3)cc12 | – | Papp [6]: 7.71 ×10⁻⁶ cm/s; solubility [7]: 106 µg/mL (≈ 224 µM); logD [8]: 1.73 |
| 3.82 | 17.8 | CCN1CCN(c2cc(C)c3cc(NC(=O)c4cccc(Cl)c4)ccc3n2)CC1 | – | – |
| 1.42 | 3.71 | CCN(CC)CCNc1cc(C)c2cc(NC(=O)c3ccc(Cl)c(Cl)c3)ccc2n1 | – | Papp [6]: 28.1 ×10⁻⁶ cm/s; solubility [7]: 95.2 µg/mL (≈ 214 µM); logD [8]: 1.66 |
| 1.71 | 6.68 | Cc1cc(N2CCN(C(C)C)CC2)nc2ccc(NC(=O)c3ccc(Cl)c(Cl)c3)cc12 | – | – |
| 2.55 | 6.67 | Cc1cc(NCCN(C)C)nc2ccc(NC(=O)c3ccc(Cl)c(Cl)c3)cc12 | – | Papp [6]: 3.13 ×10⁻⁶ cm/s; solubility [7]: 122 µg/mL (≈ 292 µM); logD [8]: 1.47 |
| 5.38 | 4.99 | CCN(CC)CCOC(=O)c1ccc(NC(=O)C2=CC3C(c4ccccc4F)=NN(C)C3S2)cc1 (centres undefined) | 99.6 | inhibition [3]: inactive; inhibition [4]: inactive; inhibition [5]: inactive |
| 10.9 | 29.2 | CCN1CCN(c2cc(C)c3cc(NC(=O)c4ccccc4C)ccc3n2)CC1 | – | – |

Reference: ChEMBL document CHEMBL4130484, “Identification and optimization of novel 6-acylamino-2-aminoquinolines as potent Hsp90 C-terminal inhibitors” (Eur J Med Chem, 2017)
